These results are taken from ChEMBL document CHEMBL1124808, “The synthesis and antiallergy activity of 1-(aryloxy)-4-(4-arylpiperazinyl)-2-butanol derivatives” (1990).

Molecules are shown by their SMILES.

Holding throughout (assay type): functional
In assay [1] the test system is Rattus norvegicus. Nature of the assay: Percent change in volume of foot edema of test compound to that of positive control was determined at a dose of 31.6 mg/kg in rat; -65/-78.
In assay [2] the test system is Rattus norvegicus. As to the kind of experiment: Percent change in volume of foot edema of test compound to that of positive control was determined at a dose of 10 mg/kg in rat; -43/-77.
The test system of assay [3] is Rattus norvegicus. Nature of the assay: Percent change in volume of foot edema of test compound to that of positive control was determined at a dose of 31.6 mg/kg in rat; -49/-78.
The test system of assay [4] is Rattus norvegicus. As to the kind of experiment: Percent change in volume of foot edema of test compound to that of positive control was determined at a dose of 10 mg/kg in rat; -26/-62.
Assay [5] relates to Rattus norvegicus. As to the kind of experiment: Percent change in volume of foot edema of test compound to that of positive control was determined at a dose of 31.6 mg/kg in rat; -79/-65.
The test system of assay [6] is Rattus norvegicus. Nature of the assay: Percent change in volume of foot edema of test compound to that of positive control was determined at a dose of 10 mg/kg in rat; +22/-73.
In assay [7] the test system is Rattus norvegicus. As to the kind of experiment: Percent change in volume of foot edema of test compound to that of positive control was determined at a dose of 31.6 mg/kg in rat; -85/-82.
Assay [8] has as its system Rattus norvegicus. As to the kind of experiment: Percent change in volume of foot edema of test compound to that of positive control was determined at a dose of 3.16 mg/kg in rat; -34/-79.
The test system of assay [9] is Rattus norvegicus. Nature of the assay: Percent change in volume of foot edema of test compound to that of positive control was determined at a dose of 10 mg/kg in rat; -50/-80.
Assay [10] deals with Rattus norvegicus. As to the kind of experiment: Percent change in volume of foot edema of test compound to that of positive control was determined at a dose of 10 mg/kg in rat; -29/-62.
Assay [11] relates to Rattus norvegicus. As to the kind of experiment: Percent change in volume of foot edema of test compound to that of positive control was determined at a dose of 31.6 mg/kg in rat; -65/-69.
For assay [12], the system named is Rattus norvegicus. Nature of the assay: Percent change in volume of foot edema of test compound to that of positive control was determined at a dose of 31.6 mg/kg in rat; -82/69.
Assay [13] concerns Rattus norvegicus. Nature of the assay: Percent change in volume of foot edema of test compound to that of positive control was determined at a dose of 10 mg/kg in rat; -56/-69.
Assay [14] deals with Rattus norvegicus. Nature of the assay: Percent change in volume of foot edema of test compound to that of positive control was determined at a dose of 3.16 mg/kg in rat; -9/-69.
In assay [15] the test system is Rattus norvegicus. Nature of the assay: Percent change in volume of foot edema of test compound to that of positive control was determined at a dose of 10 mg/kg in rat; +3/-73.
The subject of assay [16] is Rattus norvegicus. Nature of the assay: Percent change in volume of foot edema of test compound to that of positive control was determined at a dose of 31.6 mg/kg in rat; -69/-78.
Assay [17] has as its system Rattus norvegicus. As to the kind of experiment: Percent change in volume of foot edema of test compound to that of positive control was determined at a dose of 10 mg/kg in rat; -38/-69.
Assay [18] has as its system Rattus norvegicus. Nature of the assay: Percent change in volume of foot edema of test compound to that of positive control was determined at a dose of 31.6 mg/kg in rat; -73/-68.
The test system of assay [19] is Rattus norvegicus. Nature of the assay: Percent change in volume of foot edema of test compound to that of positive control was determined at a dose of 3.16 mg/kg in rat; -13/-73.
The test system of assay [20] is Rattus norvegicus. As to the kind of experiment: Percent change in volume of foot edema of test compound to that of positive control was determined at a dose of 31.6 mg/kg in rat; -30/-81.
Assay [21] concerns Rattus norvegicus. Nature of the assay: Percent change in volume of foot edema of test compound to that of positive control was determined at a dose of 31.6 mg/kg in rat; +7/-47.
In assay [22] the test system is Rattus norvegicus. As to the kind of experiment: Percent change in volume of foot edema of test compound to that of positive control was determined at a dose of 31.6 mg/kg in rat; -88/-63.
Assay [23] has as its system Rattus norvegicus. Nature of the assay: Percent change in volume of foot edema of test compound to that of positive control was determined at a dose of 10 mg/kg in rat; -53/-77.
Assay [24] has as its system Rattus norvegicus. As to the kind of experiment: Percent change in volume of foot edema of test compound to that of positive control was determined at a dose of 3.16 mg/kg in rat; -18/-77.
For assay [25], the system named is Rattus norvegicus. As to the kind of experiment: Percent change in volume of foot edema of test compound to that of positive control was determined at a dose of 10 mg/kg in rat; -36/-65.
For assay [26], the system named is Rattus norvegicus. Nature of the assay: Percent change in volume of foot edema of test compound to that of positive control was determined at a dose of 31.6 mg/kg in rat; -80/-83.
Assay [27] relates to Rattus norvegicus. Nature of the assay: Percent change in volume of foot edema of test compound to that of positive control was determined at a dose of 10 mg/kg in rat; -14/-62.
In assay [28] the test system is Rattus norvegicus. As to the kind of experiment: Percent change in volume of foot edema of test compound to that of positive control was determined at a dose of 31.6 mg/kg in rat; -69/-69.
In assay [29] the test system is Rattus norvegicus. As to the kind of experiment: Percent change in volume of foot edema of test compound to that of positive control was determined at a dose of 31.6 mg/kg in rat; -67/-63.
In assay [30] the test system is Rattus norvegicus. Nature of the assay: Percent change in volume of foot edema of test compound to that of positive control was determined at a dose of 10 mg/kg in rat; -34/-77.
For another assay, the species on record is Cavia porcellus. As to the kind of experiment: Dose that protects 50% of guinea pig from collapse was determined in guinea pig anaphylaxis assay. The note with it: read-out: PD50. An outline of the steps: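 Guinea pigs dosed by gavage (10 mL/kg) with compound in 0.5% Tween 80/water; reference theophylline 100 mg/kg po. At 1–24 h, exposed in chamber to aerosolized 1% (w/v) egg albumin at 10 L air/min for up to 5 min; protected if no collapse within 5 min. PD50 by Litchfield and Wilcoxon.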

Regarding `OC(CCN1CCN(c2ccc(Cl)cc2)CC1)COc1ccccc1` (stereo unspecified), the PFA in the assay on Rattus norvegicus [1] is recorded as -65; in the assay on Rattus norvegicus [2], -43.

Regarding `OC(CCN1CCN(c2ccccc2)CC1)COc1cccc(C(F)(F)F)c1` (stereo unspecified), the PFA in the assay on Rattus norvegicus [3] was -49; in the assay on Rattus norvegicus [4], -26.

Consider `COc1ccccc1N1CCN(CCC(O)COc2ccccc2)CC1` (stereo unspecified), for which the PFA in the assay on Rattus norvegicus [5] is -79; in the assay on Rattus norvegicus [6] it was 22.

With `Cc1ccc(N2CCN(CCC(O)COc3ccccc3)CC2)cc1` (stereo unspecified), the PFA is -85 in the assay on Rattus norvegicus [7], -34 in the assay on Rattus norvegicus [8] and -50 with Rattus norvegicus [9].

For the molecule `OC(CCN1CCN(c2ccccc2)CC1)COc1ccc(-c2ccccc2)cc1` (stereo unspecified), the PFA in the assay with Rattus norvegicus [10] is listed as -29; in the assay with Rattus norvegicus [11], -65.

With `NC(=O)c1ccc(OCC(O)CCN2CCN(c3ccc(F)cc3)CC2)cc1` (stereo unspecified), the PFA in the assay on Rattus norvegicus [12] is on record as -82; with Rattus norvegicus [13], -56; in the assay on Rattus norvegicus [14] it was -9.

Consider `COc1cccc(N2CCN(CCC(O)COc3ccccc3)CC2)c1` (stereo unspecified), for which the PFA in the assay on Rattus norvegicus [15] was 3; in the assay with Rattus norvegicus [16] it was -69.

With `NC(=O)c1ccc(OCC(O)CCN2CCN(c3ccccn3)CC2)cc1` (stereo unspecified), the PFA is -38 in the assay on Rattus norvegicus [17], -73 in the assay with Rattus norvegicus [18] and -13 in the assay with Rattus norvegicus [19].

As to `OC(CCN1CC=C(c2ccccc2)CC1)COc1ccccc1` (stereo unspecified), the PFA in the assay with Rattus norvegicus [20] is -30.

Consider `OC(CCN1CCc2ccccc2C1)COc1ccccc1` (stereo unspecified), for which the PFA with Rattus norvegicus [21] was found to be 7.

Turning to `OC(CCN1CCN(c2ccc(F)cc2)CC1)COc1ccccc1` (stereo unspecified), the PFA was -88 with Rattus norvegicus [22], -53 in the assay with Rattus norvegicus [23] and -18 in the assay with Rattus norvegicus [24].

Consider `CC(=O)c1ccc(N2CCN(CCC(O)COc3ccccc3)CC2)cc1` (stereo unspecified), for which the PFA is reported as -36 in the assay with Rattus norvegicus [25] and -80 with Rattus norvegicus [26].

Turning to `COc1ccccc1OCC(O)CCN1CCN(c2ccccc2)CC1` (stereo unspecified), the figures for the PFA with Rattus norvegicus [27] and in the assay with Rattus norvegicus [28] were -14 and -69, respectively.

In the case of `COc1ccc(N2CCN(CCC(O)COc3ccccc3)CC2)cc1` (stereo unspecified), the PFA in the assay with Rattus norvegicus [29] is on record as -67; with Rattus norvegicus [30], -34.

For `Cn1c(=O)c2nc[nH]c2n(C)c1=O.O` [THEOPHYLLINE], the ED50 in the assay listed under Cavia porcellus is 75 mg/kg.
